Test results: ChEMBL document CHEMBL4622977, “A CNS-Targeting Prodrug Strategy for Nuclear Receptor Modulators” (J Med Chem, 2020)
Activity calls are given as the source filed them. The rule behind the calls is not given here.

Experiments:
[1] = mouse, in vivo, ip
in vivo = conditions: C57BL/6, mouse, brain/serum, ip, 9.14 umol/kg
[2] = AUC (0.5 to 6 hrs) in C57BL/6 mouse serum at 9.14 umol/kg, ip by LC-MS/MS analysis; type: ADME, organism-based; design: time upper 6 hr, dose 9.14 umol/kg, time lower 0.5 hr, route intraperitoneal; conditions: in vivo
In short: (§1)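 Male wild-type C57BL/6 mice (8−10 weeks, n=3 per time point) received parent drug or equimolar prodrug at […] i.p. in DMSO. Brain and serum were collected at 0.5, 2 and 6 h. Parent acid was quantified by LC-MS/MS against vehicle-tissue standard curves with d₆-sobetirome internal standard. AUC0.5–6 h was computed from the time course; mean ± SEM.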

[3] = AUC (0.5 to 6 hrs) in C57BL/6 mouse brain assessed as GW501516 level at 9.14 umol/kg, ip by LC-MS/MS analysis; type: ADME, organism-based; design: time 0.5-6 hr, dose 9.14 umol/kg, route intraperitoneal; conditions: in vivo
In short: as §1

[4] = AUC (0.5 to 6 hrs) in C57BL/6 mouse serum assessed as GW501516 level at 9.14 umol/kg, ip by LC-MS/MS analysis; type: ADME, organism-based; design: dose 9.14 umol/kg, time upper 6 hr, time lower 0.5 hr, route intraperitoneal; conditions: in vivo
In short: as §1

[5] = Prodrug conversion in C57BL/6 mouse brain assessed as GW501516 level at 9.14 umol/kg, ip measured after 1 hr in presence of FAAH inhibitor PF-3845 by LC-MS/MS analysis; type: ADME, organism-based; conditions: in vivo
In short: (§2)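 Male C57BL/6 mice (n=3) received PF-3845 at 1 mg/kg i.p., then prodrug at […] i.p. 1 h later; comparators received prodrug alone. Vehicle was DMSO. Whole brain was taken 1 h after prodrug and homogenized in water with d₆-sobetirome internal standard. It was extracted with EtOAc/MeCN and parent acid was measured by LC-MS/MS; mean ± SEM, 2-tailed unpaired t test.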

[6] = Brain to serum concentration ratio, Kp of the compound in C57BL/6 mouse assessed as GW501516 level at 9.14 umol/kg, ip by LC-MS/MS analysis; type: ADME, organism-based
In short: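 Brain-to-serum ratio Kp was calculated from brain and serum parent-drug AUC0.5–6 h (ng/g*h). These AUCs came from male C57BL/6 mice (n=3 per time point) given parent drug or equimolar prodrug at […] i.p. in DMSO, sampled at 0.5, 2 and 6 h. Parent acid was quantified by LC-MS/MS with d₆-sobetirome internal standard.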

[7] = AUC (0.5 to 6 hrs) in C57BL/6 mouse serum assessed as bexarotene level at 9.14 umol/kg, ip by LC-MS/MS analysis; type: ADME, organism-based; design: dose 9.14 umol/kg, time 0.5-6 hr, route intraperitoneal; conditions: in vivo
In short: as §1

[8] = AUC (0.5 to 6 hrs) in C57BL/6 mouse brain assessed as bexarotene level at 9.14 umol/kg, ip by LC-MS/MS analysis; type: ADME, organism-based; design: dose 9.14 umol/kg, time 0.5-6 hr, route intraperitoneal; conditions: in vivo, BLD = below limit of detection
In short: as §1

[9] = Prodrug conversion in C57BL/6 mouse brain assessed as bexarotene level at 9.14 umol/kg, ip measured after 1 hr in presence of FAAH inhibitor PF-3845 by LC-MS/MS analysis; type: ADME, organism-based; conditions: in vivo
In short: as §2

[10] = Prodrug conversion in C57BL/6 mouse brain assessed as GW3965 level at 9.14 umol/kg, ip measured after 1 hr in presence of FAAH inhibitor PF-3845 by LC-MS/MS analysis; type: ADME, organism-based; conditions: in vivo
In short: as §2

[11] = AUC (0.5 to 6 hrs) in C57BL/6 mouse serum assessed as GW3965 level at 9.14 umol/kg, ip by LC-MS/MS analysis; type: ADME, organism-based; design: time 0.5-6 hr, dose 9.14 umol/kg, route intraperitoneal; conditions: in vivo
In short: as §1

[12] = AUC (0.5 to 6 hrs) in C57BL/6 mouse brain assessed as GW3965 level at 9.14 umol/kg, ip by LC-MS/MS analysis; type: ADME, organism-based; design: dose 9.14 umol/kg, time 0.5-6 hr, route intraperitoneal; conditions: in vivo, BLD = below limit of detection
In short: as §1

Mus musculus = assay: In vivo agonist activity at PPAR in C57BL/6 mouse assessed upregulation of Pgc1-alpha gene expression at 9.14 umol/kg, ip administered once daily for 7 days by Trizol reagent based RT-qPCR analysis; type: functional, organism-based
In short: (§3)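 Male C57BL/6 mice (n=5) were dosed once daily for 7 days i.p. with parent drug at […], equimolar prodrug, or vehicle. The vehicle was 1:1:8 Kolliphor:NMP:water. Target gene expression was compared between groups per tissue by 2-tailed unpaired t test.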

[13] = Renal toxicity in C57BL/6 mouse assessed effect on Fasn gene expression in kidney at 9.14 umol/kg, ip administered once daily for 7 days by Trizol reagent based RT-qPCR analysis; type: organism-based; conditions: in vivo, 168 h
In short: as §3

AUC [1] | Kp (in vivo) | AUC [2] | SMILES | further results
11.9 ng·h/g | 0.016 | 756.9 ng·h/g | Cc1cc(OCC(=O)O)cc(C)c1Cc1cc(C#Cc2ccc([N+](=O)[O-])cc2)c(O)c(C(C)C)c1 | –
1867 ng·h/g | 0.21 | 8853 ng·h/g | O=C(O)Cc1cccc(OCCCN(Cc2cccc(C(F)(F)F)c2Cl)CC(c2ccccc2)c2ccccc2)c1 | –
– | – | – | CNC(=O)COc1ccc(SCc2sc(-c3ccc(C(F)(F)F)cc3)nc2C)cc1C | AUC [3]: 146.3 ng·h/g; AUC [4]: 2705 ng·h/g; Drug metabolism [5]: Metabolite_Detected; Kp [6]: 0.054
– | – | 5108 ng·h/g | O=C(O)Cc1cc(I)c(Oc2ccc(O)c(I)c2)c(I)c1 [TIRATRICOL] | –
– | – | – | C=C(c1ccc(C(=O)NC)cc1)c1cc2c(cc1C)C(C)(C)CCC2(C)C | AUC [7]: 4.933 ng·h/g; AUC [8]: Bld; Drug metabolism [9]: Metabolite_Notdetected
67.35 ng·h/g | 0.03 | 2140 ng·h/g | CCCc1c(OCCCSc2ccc(CC(=O)O)cc2Cl)ccc2c(C(F)(F)F)noc12 | –
– | – | – | CNC(=O)Cc1cccc(OCCCN(Cc2cccc(C(F)(F)F)c2Cl)CC(c2ccccc2)c2ccccc2)c1 | Drug metabolism [10]: Metabolite_Notdetected; AUC [11]: 155.4 ng·h/g; AUC [12]: Bld
7.3 ng·h/g | 0.004 | 2107 ng·h/g | CCO[C@@H](Cc1ccc(OCCc2ccc(OS(C)(=O)=O)cc2)cc1)C(=O)O [TESAGLITAZAR] | Activity (Mus musculus): inactive; Activity [13]: Toxic
